According to ChEMBL document CHEMBL4406880, “Design, synthesis, and bioactivity of dihydropyrimidine derivatives as kinesin spindle protein inhibitors” (Bioorg Med Chem, 2019):

Key:
Assay type in all cases: functional
BT-549 = test: Growth inhibition of human BT549 cells assessed as cell viability at 1 uM incubated for 48 hrs by sulforhodamine B assay; details: BT-549, 48 h, read-out: Activity
IGROV-1 [1] = test: Growth inhibition of human IGROV1 cells assessed as cell viability at 0.001 uM incubated for 48 hrs by sulforhodamine B assay relative to control; details: IGROV-1, 48 h, read-out: Activity
MOLT-4 [2] = test: Growth inhibition of human MOLT4 cells assessed as cell viability at 1 uM incubated for 48 hrs by sulforhodamine B assay; details: MOLT-4, 48 h, read-out: Activity
OVCAR-4 = test: Growth inhibition of human OVCAR4 cells assessed as cell viability at 100 uM incubated for 48 hrs by sulforhodamine B assay; details: OVCAR-4, 48 h, read-out: Activity
786-0 = test: Growth inhibition of human 786-0 cells assessed as cell viability at 0.001 uM incubated for 48 hrs by sulforhodamine B assay relative to control; details: 786-0, 48 h, read-out: Activity
CAKI-1 = test: Growth inhibition of human Caki1 cells assessed as cell viability at 100 uM incubated for 48 hrs by sulforhodamine B assay; details: CAKI-1, 48 h, read-out: Activity
MDA-MB-468 = test: Growth inhibition of human MDA-MB-468 cells assessed as cell viability at 0.001 uM incubated for 48 hrs by sulforhodamine B assay relative to control; details: MDA-MB-468, 48 h, read-out: Activity
IGROV-1 [3] = test: Growth inhibition of human IGROV1 cells incubated for 48 hrs by sulforhodamine B assay; details: IGROV-1, 48 h
In short: (§1)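 NCI-60 five-dose SRB assay in RPMI 1640 with 5% FBS, 37 °C, 5% CO2. Compound given at five tenfold dilutions, 0.01–100 µM, for 48 h. Adherent cells fixed with TCA, suspension cells with 16% final TCA. Bound SRB read at 515 nm and growth calculated against time-zero and untreated controls. GI50 taken from dose–response curves as the concentration giving a 50% decrease in net cell growth.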

A498 = test: Growth inhibition of human A498 cells assessed as cell viability at 1 uM incubated for 48 hrs by sulforhodamine B assay; details: A498, 48 h, read-out: Activity
In short: (§2)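 NCI-60 five-dose mode: five tenfold dilutions (0.01, 0.1, 1, 10, 100 µM) are applied for 48 h to cells in RPMI 1640 with 5% FBS at 37 °C. Endpoint is TCA fixation with sulforhodamine B read at 515 nm. % growth comes from the 0 h and control absorbances. GI50 is the concentration giving a 50% reduction in net cell growth.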

MOLT-4 [4] = test: Growth inhibition of human MOLT4 cells assessed as cell viability at 0.1 uM incubated for 48 hrs by sulforhodamine B assay; details: MOLT-4, 48 h, read-out: Activity
MOLT-4 [5] = test: Growth inhibition of human MOLT4 cells incubated for 48 hrs by sulforhodamine B assay; details: MOLT-4, 48 h; in short: as §1
TK-10 = test: Growth inhibition of human TK10 cells incubated for 48 hrs by sulforhodamine B assay; details: TK-10, 48 h
In short: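 NCI-60 five-dose SRB assay. Cells were exposed for 48 h to tenfold dilutions of 0.01, 0.1, 1, 10 and 100 µM, in RPMI 1640 with 5% FBS. Plates fixed with TCA at the time of drug addition served as the time-zero reference. GI50 is the concentration giving a 50% reduction in net growth. TGI is total growth inhibition. LC50 is a net 50% loss of the initial cells.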

NCI-H322M = test: Growth inhibition of human NCI-H322M cells assessed as cell viability at 1 uM incubated for 48 hrs by sulforhodamine B assay; details: read-out: Activity
UACC-62 = test: Growth inhibition of human UACC62 cells assessed as cell viability at 100 uM incubated for 48 hrs by sulforhodamine B assay; details: UACC-62, 48 h, read-out: Activity
ACHN = test: Growth inhibition of human ACHN cells assessed as cell viability at 0.1 uM incubated for 48 hrs by sulforhodamine B assay; details: read-out: Activity; in short: as §2
HCT-15 = test: Growth inhibition of human HCT15 cells incubated for 48 hrs by sulforhodamine B assay; details: HCT-15, 48 h; in short: as §2
Hs-578T = test: Growth inhibition of human Hs 578T cells assessed as cell viability at 1 uM incubated for 48 hrs by sulforhodamine B assay; details: read-out: Activity
SK-OV-3 = test: Growth inhibition of human SKOV3 cells assessed as cell viability at 100 uM incubated for 48 hrs by sulforhodamine B assay; details: SK-OV-3, 48 h, read-out: Activity
UO-31 = test: Growth inhibition of human UO31 cells assessed as cell viability at 1 uM incubated for 48 hrs by sulforhodamine B assay; details: UO-31, 48 h, read-out: Activity
HCC 2998 = test: Growth inhibition of human HCC2998 cells assessed as cell viability at 0.1 uM incubated for 48 hrs by sulforhodamine B assay; details: HCC 2998, 48 h, read-out: Activity
SK-MEL-28 [6] = test: Growth inhibition of human SK-MEL-28 cells assessed as cell viability at 0.001 uM incubated for 48 hrs by sulforhodamine B assay relative to control; details: SK-MEL-28, 48 h, read-out: Activity
HOP-62 = test: Growth inhibition of human HOP62 cells incubated for 48 hrs by sulforhodamine B assay; details: HOP-62, 48 h; in short: as §1
NCI-H226 = test: Growth inhibition of human NCI-H226 cells incubated for 48 hrs by sulforhodamine B assay; details: NCI-H226, 48 h; in short: as §1
NCI-H23 = test: Growth inhibition of human NCI-H23 cells assessed as cell viability at 0.1 uM incubated for 48 hrs by sulforhodamine B assay; details: NCI-H23, 48 h, read-out: Activity
SK-MEL-28 [7] = test: Growth inhibition of human SK-MEL-28 cells assessed as cell viability at 100 uM incubated for 48 hrs by sulforhodamine B assay; details: SK-MEL-28, 48 h, read-out: Activity
[8] = read-out: LC50 (the source's name)
[9] = read-out: pLC50 (the source's name) (converted)

Compound: CC1=C(C(=O)OCc2ccccc2)C(c2ccc3c(c2)OCO3)n2c(nc3ccccc32)N1 (racemic)
- viability at 1 µM (BT-549): 49%
- viability at 0.001 µM (IGROV-1 [1]): 92%
- viability at 1 µM (MOLT-4 [2]): 43%
- viability at 100 µM (OVCAR-4): 19%
- viability at 0.001 µM (786-0): 94%
- viability at 100 µM (CAKI-1): 23%
- viability at 0.001 µM (MDA-MB-468): 90%
- GI50 (IGROV-1 [3]; read-out: GI50): 0.62 µM
- CC50 (IGROV-1 [3]; [8]): > 100 µM
- TGI (IGROV-1 [3]; read-out: TGI): > 100 µM
- GI50 (IGROV-1 [3]; read-out: pGI50 (converted)): 0.617 µM
- CC50 (IGROV-1 [3]; [9]): > 100 µM
- TGI (IGROV-1 [3]; read-out: pTGI): > 100 µM
- viability at 1 µM (A498): 15%
- viability at 0.1 µM (MOLT-4 [4]): 99%
- GI50 (MOLT-4 [5]; read-out: GI50): 0.75 µM
- CC50 (MOLT-4 [5]; [8]): > 100 µM
- TGI (MOLT-4 [5]; read-out: TGI): > 100 µM
- GI50 (MOLT-4 [5]; read-out: pGI50 (converted)): 0.759 µM
- CC50 (MOLT-4 [5]; [9]): > 100 µM
- TGI (MOLT-4 [5]; read-out: pTGI): > 100 µM
- GI50 (TK-10; read-out: GI50): > 100 µM
- CC50 (TK-10; [8]): > 100 µM
- TGI (TK-10; read-out: TGI): > 100 µM
- GI50 (TK-10; read-out: pGI50 (converted)): > 100 µM
- CC50 (TK-10; [9]): > 100 µM
- TGI (TK-10; read-out: pTGI): > 100 µM
- viability at 1 µM (NCI-H322M): 48%
- viability at 100 µM (UACC-62): 30%
- viability at 0.1 µM (ACHN): 107%
- GI50 (HCT-15; read-out: GI50): 0.37 µM
- LC50 (concentration causing 50% net cell kill) (HCT-15; read-out: LC50): > 100 µM
- TGI (HCT-15; read-out: TGI): > 100 µM
- GI50 (HCT-15; read-out: pGI50 (converted)): 0.372 µM
- LC50 (concentration causing 50% net cell kill) (HCT-15; read-out: pLC50 (converted)): > 100 µM
- TGI (HCT-15; read-out: pTGI): > 100 µM
- viability at 1 µM (Hs-578T): 5%
- viability at 100 µM (SK-OV-3): 42%
- viability at 1 µM (UO-31): 38%
- viability at 0.1 µM (HCC 2998): 96%
- viability at 0.001 µM (SK-MEL-28 [6]): 98%
- GI50 (HOP-62; read-out: GI50): 0.78 µM
- CC50 (HOP-62; [8]): > 100 µM
- TGI (HOP-62; read-out: TGI): > 100 µM
- GI50 (HOP-62; read-out: pGI50 (converted)): 0.776 µM
- CC50 (HOP-62; [9]): > 100 µM
- TGI (HOP-62; read-out: pTGI): > 100 µM
- GI50 (NCI-H226; read-out: GI50): > 100 µM
- LC50 (concentration killing 50% of starting cells) (NCI-H226; read-out: LC50): > 100 µM
- TGI (NCI-H226; read-out: TGI): > 100 µM
- GI50 (NCI-H226; read-out: pGI50 (converted)): > 100 µM
- LC50 (concentration killing 50% of starting cells) (NCI-H226; read-out: pLC50 (converted)): > 100 µM
- TGI (NCI-H226; read-out: pTGI): > 100 µM
- viability at 0.1 µM (NCI-H23): 92%
- viability at 100 µM (SK-MEL-28 [7]): 60%
